Only a selection was taken, and hits are over-represented in it overall.
Diaph act CS: activates diaphorase or chemically reduces, flagging diaphorase assay artifacts. activation factor at 20 µM. Diaphorase/resazurin coupled assay, resorufin fluorescence, 16 min; hits give high values; 1 = vehicle wells, 0 = NADH-free wells. 190,000 compounds, 0.005% hits. AID 1229;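 active = diaphorase activity raised at least twofold by the compound at 20 µM; inactive = activation factor below 2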
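Material: purified diaphorase enzyme from Clostridium kluyveri / Medium: HEPES pH 7.4 buffer with MgCl2 and Tween 20 / Schedule: enzyme reaction of 16 min at room temperature / Measured by: resorufin fluorescence, excitation 544 nm, emission 590 nm / Evaluation: rise in resorufin formation, marking diaphorase activation or chemical reduction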
Diaphorase inh: inhibits diaphorase or chemically oxidizes, flagging diaphorase assay artifacts | inhibition, % at 20 µM | diaphorase resazurin-to-resorufin fluorescence, NADH, 16 min; bacterial (C. kluyveri) enzyme, not human | 190,000 compounds, 0.69% hits;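 active = primary screen inhibition at 20 µM above a set limit, cut at about 50% in these data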;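 note: plate controls were DMSO with full reaction for no effect and wells lacking NADH for full effect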
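Test system: diaphorase enzyme from Clostridium kluyveri; amount: diaphorase at 0.14 U/mL in enzyme working solution; detection: fluorescence of resorufin formed from resazurin, Ex 544/Em 590 nm; times: reaction incubation of 16 min at room temperature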
Redox H2O2 prof: compounds producing H2O2 with reducing agent – biochemical, NIH compound library profiling, artefact control for MLSCN library redox annotation, primary screen | DTT-dependent redox cycling H2O2, phenol red/HRP absorbance; 100% = 100 µM peroxide control, 0% = buffer | activation, % at 10 µM | 200,000 compounds, 0.03% hits;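 active = activation of at least 50% relative to the plate's high and low controls in the primary single-dose screen; inactive = activation below 50%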;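 note: compound incubated with DTT at 0.8 mM final as the reducing agent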
Lmaj promast: Leishmania major promastigote growth inhibition; Leishmania major promastigotes, resazurin fluorescence viability; inhibition, % at 10 µM; 200,000 compounds, 9% hits; AID 1063;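 note: promastigotes grown with compound for 44 hours at 28 °C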
PfG6PD inh: PfG6PD (Plasmodium falciparum) enzyme inhibition; 350,000 compounds, 0.78% hits; AID 504690; PfGluPho enzyme, NADPH resazurin-diaphorase fluorescence; inhibition, % at 20 µM;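 active = inhibition reaching at least a set limit at 20 µM in the primary screen, cut at about 59% in these data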;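 note: 0% = DMSO wells with substrate and 100% = DMSO wells lacking glucose-6-phosphate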
G6PDH CS: inhibits Leuconostoc G6PDH, flagging false hits in G6PDH-based assays; Purified L. mesenteroides G6PDH, diaphorase/resazurin coupled fluorescence, 45 min; inhibition, % at 5 µM; AID 1020; 200,000 compounds, 0.12% hits
PfGluPho conf: PfG6PD inhibition, single-dose confirmed. inhibition, % at 20 µM. 2,400 compounds, 34% hits. recombinant PfGluPho, NADPH-diaphorase-resazurin fluorescence. shares compounds with PfG6PD inh. AID 504753;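 active = inhibition of at least 50% at 20 µM in any single replicate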;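 note: 0% = DMSO with substrate and 100% = DMSO lacking glucose-6-phosphate substrate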
Diaph ctr 10uM: counter-screen for P. falciparum G6PD inhibitors: diaphorase inhibitors, oxidizers | shares compounds with PfG6PD inh | diaphorase-coupled resazurin reduction, fluorescence, NADPH 10 uM | inhibition, % at 20 µM | 820 compounds, 39% hits;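 active = average inhibition reaching 50% or more with the compound at 20 µM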;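 note: resorufin red fluorescence formed as diaphorase reduces resazurin using NADPH; 0% = DMSO with enzyme and 100% = DMSO without enzyme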
Diaph ctr 30uM: counter-screen for P. falciparum G6PD inhibitors: diaphorase inhibitors, oxidizers. shares compounds with PfG6PD inh. Diaphorase/resazurin coupled assay, resorufin fluorescence, 30 uM NADPH. inhibition, % at 20 µM. 820 compounds, 29% hits. AID 504863;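 active = inhibition averaging 50% or more, tested at 20 µM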;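 note: 0% = DMSO with enzyme and 100% = DMSO wells lacking diaphorase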
Numbers without * were called inactive; / = no result given. Cut-off read from the data, not from the text of the source, unless noted: active = inhibition above about 50%; inactive = the rest.

SMILES | Diaph act CS | Diaphorase inh | Redox H2O2 prof | Lmaj promast | PfG6PD inh | G6PDH CS | PfGluPho conf | others
COc1cc(C(=O)C(=O)c2cc(OC)c(O)c(OC)c2)cc(OC)c1O | / | / | / | / | 4 | / | /
Cc1ccc(C(=O)Nc2ccc(N3CCN(C(=O)c4cccs4)CC3)cc2)c(Cl)c1 | / | / | / | / | 6 | / | /
CC1CN(C(=O)N2CCCCC2)CCN1C(=O)N1CCCCC1 (stereo not given) | 0.9 | 10 | 15 | -6 | -7 | 3 | /
N#Cc1cc(N2CCCCC2)c([N+](=O)[O-])cc1C#N | 0.9 | 10 | 0 | -2 | -3 | 19 | /
O=C(NNC(=O)c1cc(Cl)ccc1O)c1cccc(S(=O)(=O)N2CCOCC2)c1 | / | / | / | / | -33 | / | /
CCOC(=O)C1(Cc2ccccc2)CCN(Cc2cnn(C(C)C)c2)CC1 | 0.9 | 13 | 13 | 15 | -19 | 14 | /
COc1ccc(-n2c(NN)nc3sc4c(c3c2=O)CCCC4)cc1 | 0.9 | 11 | -1 | 1 | 92* | 4 | 29
Cc1ccccc1OCc1nc(-c2ccc(NC(=O)c3ccco3)cc2)no1 | 0.9 | 7 | 0 | 3 | 3 | 3 | /
Cc1cc(NS(=O)(=O)c2cn(C)nc2C)no1 | / | / | / | / | 12 | / | /
COC(=O)CCC(=O)OC1(C)C(=O)C2=CN(c3ccccc3)C(c3ccc(OC)cc3)=CC2=C(Br)C1=O (stereo not given) | / | / | / | / | 73* | / | 74* | Diaph ctr 10uM=50*;Diaph ctr 30uM=39
O=[N+]([O-])c1cccc(CSC2=NCCN2S(=O)(=O)c2ccccc2)c1 | / | / | / | / | 72* | / | 19
CC(C)(C)c1ccc2c(c1)C(=O)c1ccccc1C2=O | 0.8 | 19 | 3 | -6 | 14 | -16 | /
Cc1cc2ccccc2c(=O)n1CC(=O)NCC(=O)N(C)C1CCCCC1 | 1 | 0 | 0 | -1 | 1 | -1 | /
Nc1nc2ccccc2n1/N=C/c1ccc(Br)cc1 | 1 | 3 | 0 | 25 | 66* | -7 | -4
Cc1cccc(OCC(=O)O/N=C(\N)Cc2ccc(Cl)cc2)c1 | 0.8 | 22 | 0 | -4 | 5 | 17 | /
CC(=O)OCCNc1cc(N2CCN(C)CC2)c2noc3c2c1C(=O)c1ccccc1-3 | 0.8 | 21 | 1 | 17 | 85* | 22 | -26
CCCn1cc(S(=O)(=O)CC(=O)Nc2ccc(OC)cc2OC)c2ccccc21 | 0.5 | 48 | 1 | 10 | 67* | 19 | 68* | Diaph ctr 10uM=42;Diaph ctr 30uM=33
Cc1cccc2sc(NC(=O)C3CC3)nc12 | / | / | / | / | -21 | / | /
CC(Nc1cccc2ccccc12)C(=O)N/N=C/c1ccc([N+](=O)[O-])cc1 (stereo not given) | 0.8 | 17 | 1 | 0 | 22 | -1 | /
Cc1cc(C)c(S(=O)(=O)Nc2ccccc2-c2ccccc2)c(C)c1 | 0.8 | 23 | 0 | 32 | 85* | 15 | 8
CCOC(=O)c1ccc(S(=O)(=O)Nc2cc(S(=O)(=O)N3CCOCC3)ccc2O)cc1 | / | / | / | / | 60* | / | 10
CCc1ccc(C(=O)/C=C/c2cnn(C)c2C)s1 | 0.9 | 7 | 2 | 21 | 59* | -2 | 39
CS(=O)(=O)c1ccccc1C(=O)Nc1ccc(-c2nc3ccccc3[nH]2)cc1 | / | / | / | / | 6 | / | /
CCc1nn(C(C)C(=O)NCc2cccc(OC)c2)c(=O)c2cc3occc3n12 (stereo not given) | / | / | / | / | -21 | / | /
O=C(CSc1nc(=O)n(CCCN2CCOCC2)c2c1CCC2)Nc1ccc([N+](=O)[O-])cc1 | / | / | / | / | -2 | / | /
SMILES | Diaph act CS | Diaphorase inh | Redox H2O2 prof | Lmaj promast | PfG6PD inh | G6PDH CS | PfGluPho conf | others
Cn1cc(/C(Cc2ccccc2)=N\O)c2ccccc21 | 0.9 | 11 | -2 | 12 | 4 | 5 | /
COc1ccc(NS(=O)(=O)c2ccc(N3CCCC3)c(NC(=S)Nc3cccc(C)c3C)c2)cc1 | 0.8 | 21 | 0 | 58* | 80* | 0 | 53* | Diaph ctr 10uM=-29;Diaph ctr 30uM=-12
N#C/C(=C\c1cn(Cc2ccc(F)cc2)c2ccccc12)C(=O)NCc1ccco1 | 1 | 0 | 0 | 13 | 8 | -10 | /
Cn1ncc(Cl)c1C(=O)N/N=C/c1cccc(OC2CSC2)c1 | 1 | 3 | -1 | -5 | 109* | 0 | 85* | Diaph ctr 10uM=76*;Diaph ctr 30uM=64*
COc1ccccc1C(=O)NC(=O)COC(=O)CCOc1cc(C)ccc1C | / | / | / | / | -3 | / | /
C=CCn1c2ccccc2c(=O)c2cc(C#CC[C@@H](C)O)ccc21 | / | / | / | / | 67* | / | 41
Cc1cc(=O)[nH]c(N/N=C/c2c(C)nn(-c3ccccc3)c2Cl)n1 | / | / | / | / | 86* | / | 78* | Diaph ctr 10uM=-14;Diaph ctr 30uM=-11
O=S(=O)(Nc1ccc2oc(-c3ccccc3)nc2c1)c1ccccc1 | 0.8 | 16 | 2 | 29 | 88* | 6 | 38
Nc1ccc(N(CCO)CCO)cc1 | 0.5 | 53* | -1 | -5 | 63* | 35 | 55* | Diaph ctr 10uM=25;Diaph ctr 30uM=14
C=CCOc1c(Cl)cc(CNc2ccc3[nH]c(=O)[nH]c3c2)cc1OC | 0.6 | 36 | 0 | 3 | 64* | 3 | 58* | Diaph ctr 10uM=21;Diaph ctr 30uM=18
COc1ccc2c(C)cc(Sc3nnnn3-c3ccccc3)nc2c1 | 0.9 | 14 | 0 | 49 | 60* | -8 | 6
NS(=O)(=O)c1ccc(Nc2nc(-c3ccc(O)cc3)cs2)cc1 | 0.9 | 14 | 3 | -5 | 70* | 13 | 11
CNC(=O)CCCCC(=O)N/N=C/c1ccc(Cl)cc1Cl | / | / | / | / | 0 | / | /
COC(=O)c1ccccc1S(=O)(=O)Nc1ccc2cn[nH]c2c1 | 0.8 | 22 | 2 | -5 | 23 | -4 | /
COc1ccc(OC)c(NC(=O)CSc2nc3n[nH]c(C)c3c(=N)n2-c2cccc(Cl)c2C)c1 | / | / | / | / | 0 | / | /
COC(=O)CCC(=O)OC1(C)C(=O)C2=CN(Cc3ccccc3)C(c3ccc(OC)cc3)=CC2=C(Br)C1=O (stereo not given) | / | / | / | / | 78* | / | 47
Cc1ccnc(NS(=O)(=O)c2ccc(NC(=O)C3C4C=CC(C4)C3C(=O)O)cc2)n1 (stereo not given) | 1 | -4 | 0 | -3 | -14 | 5 | /
O=C(Nc1ccncc1)C1c2ccccc2Oc2ccccc21 | 1 | -5 | 2 | 24 | 1 | 4 | /
O=C(Nc1ccc(Br)cc1)c1cc2ccccn2n1 | / | / | / | / | 71* | / | 29
CC(=O)Nc1ccc(NC(=O)c2ccccc2Sc2ccc([N+](=O)[O-])cc2Cl)cc1 | 0.8 | 15 | 0 | 94* | 48 | -14 | 15
c1ccc(Nc2ccccn2)cc1 | 1 | -2 | 1 | -1 | 5 | 1 | /
CCc1ccc(S(=O)(=O)/N=C2\C=C(Nc3ccc(C(=O)O)cc3)C(=O)c3ccccc32)cc1 | / | / | / | / | 65* | / | 31
Fc1ccc(COc2ccccc2C(=S)N2CCCC2)cc1 | 1 | 2 | -1 | 7 | 70* | 3 | 39
COc1ccc(C(=O)NC2CCCCCC2)cc1S(=O)(=O)N1CCCC1 | 1 | 0 | -1 | 4 | -5 | 10 | /
CN(C)CC(CCC(CN(C)C)C(=O)c1ccccc1)C(=O)c1ccccc1 (stereo not given) | / | / | / | / | 20 | / | /
